Among the data in PubChem BioAssay AID809 (SRMLSC, 2007) are EC50 values, retold here.

Molecules are shown by their SMILES. Calls of active or inactive are those of the source.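 The calls were made as follows: active = EC50 for reversing nicotinamide-shortened yeast lifespan at or below a set limit; inactive = EC50 above that limit.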

The assay relates to S. cerevisiae DeaD BB579, nicotinamide rescue growth, OD615 48 h. The assay is described as follows: BB579 yeast growth restoration under nicotinamide – S. cerevisiae, yeast lifespan extension project, dose response (AID 809). The method in brief:
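Assay system: Saccharomyces cerevisiae DeaD strain BB579, log-phase cells; Medium: CSMM-D glucose restrictive medium; Dosing: compounds from 0.078 to 10 µM final, 0.5% DMSO; Times: 4 h pre-incubation, 48 h exposure at 30 °C; Technique: optical density at 615 nm (absorbance); Evaluation: culture saturation density reflecting mother-cell replicative lifespan.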
For orientation: EC50 means the concentration that produces a half-maximal response. For `CC1CCc2cc(F)cc3c(O)c(C(=O)NCc4ccco4)c(=O)n1c23` (stereo not given), the EC50 is > 10 µM (inactive).

As to `O=C(O)CCCCCN1C(=O)/C(=C\c2ccncc2)SC1=S`, the EC50 was > 10 µM (inactive).

For `Cc1ccc(S(=O)(=O)C(C#N)c2nc3ccccc3nc2N2CCCC2)cc1` (stereo not given), the EC50 was > 10 µM (inactive).

For `Cc1ncc(C23CC4CC(CC(C4)C2)C3)[nH]1`, the EC50 was > 10 µM (inactive).

Regarding `COc1ccc(/C=C(\C#N)C(=O)N2CCOCC2)cc1Br`, the EC50 was 8.72 µM.

On to `Cc1[nH]n(-c2ccccc2)c(=O)c1N=Nc1nccs1`, for which the EC50 was 6 µM.

In the case of `CCOC(=O)C1C(=O)C(C(C)=O)C(=O)CC1CC(C)SCC` (stereo not given), the 50% effective concentration (EC50) is 2.06 µM.

Take `CNC(=O)/C(C#N)=C/c1c(F)cccc1Cl`: the concentration giving a half-maximal response (EC50) is 7.85 µM.

Regarding `CCCC(=O)Nc1ccccc1Sc1ncnc2scc(-c3ccccc3)c12`, the EC50 is > 10 µM (inactive).

Take `Cc1cc(C)c(S(=O)(=O)c2ccccc2)c(OC(=O)c2ccc(Cl)cc2Cl)n1`: the EC50 is 7.48 µM.

With `O=C1CC(c2ccccc2)CC(O)=C1C=NCCN1CCN(C(=O)Nc2ccccc2)CC1` (stereo not given), the EC50 is 6.64 µM.

Turning to `Cc1ccnc(N=Cc2c(O)ccc3oc4c(c23)CCCC4)c1`, the EC50 is 8.47 µM.

As to `CC(C)c1noc2ncc(C(=O)c3cc(Cl)cc(Cl)c3O)cc12`, the EC50 is > 10 µM (inactive).

On to `C=C(C(=O)c1ccccc1)C(C)C(=C)C(=O)c1ccccc1`, for which the EC50 is 4.62 µM.

Regarding `O=c1c2[nH]c3ccccc3c2ncn1Cc1ccco1`, the EC50 is > 10 µM (inactive).

Take `Cc1ccc(/C=C2/C(=O)NC(=O)N(CCc3ccc(F)cc3)C2=O)o1`: the EC50 was > 10 µM (inactive).

Turning to `COc1ccc(C(C)NC(=O)c2ccccc2)cc1` (stereo not given), the EC50 was > 10 µM (inactive).

For the molecule `CCCCCCCC(=O)N/N=C(/C)c1c(O)cc(C)oc1=O`, the EC50 is > 10 µM (inactive).

Regarding `COc1ccc(-c2cc(C(F)(F)F)nc(S(C)(=O)=O)n2)cc1`, the EC50 is 6.1 µM.

On to `CC(C)=C1C(=O)NN(c2ccc(C)c(Cl)c2)C1=O`, for which the EC50 was 9.85 µM.

Take `COc1ccc(OC)c(NC(=S)N2CCN(C/C=C/c3ccccc3)CC2)c1`: the EC50 was > 10 µM (inactive).

As to `COC(=O)C1=C(C(=O)OC)C(c2cc(Br)ccc2O)c2sc(=O)[nH]c2S1` (stereo not given), the EC50 was 4.75 µM.

For `Cc1cccc(OC(=O)n2c(=S)oc3cc(Cl)ccc32)c1`, the EC50 is 5.42 µM.

Turning to `Cc1ccc(C(=O)OC2=CC(=O)CC(C)(C)C2)cc1`, the concentration for a half-maximal effect (EC50) is 2.94 µM.

With `CC(=O)Nc1c(O)nc(SCc2ccccc2C#N)[nH]c1=O`, the EC50 was > 10 µM (inactive).

`O=C(CSc1nc2ccccc2o1)c1cc2ccccc2oc1=O`: the EC50 was > 10 µM (inactive).

Turning to `C/C(=N\NC(=O)c1ccccc1O)c1c(O)cc(C)oc1=O`, the EC50 was 2.9 µM.

For the molecule `CCC1CCCCN1S(=O)(=O)c1ccc(S(=O)(=O)N(Cc2cccs2)C2CC2)cc1` (stereo not given), the EC50 was > 10 µM (inactive).

On to `COc1ccccc1-c1c(C)oc2cc(OC(=O)c3ccco3)ccc2c1=O`, for which the EC50 is > 10 µM (inactive).

With `CCCC(=O)Nc1ccc(C(=O)NNC(=S)NC(=O)c2cccs2)cc1`, the EC50 was > 10 µM (inactive).

With `CCCC(=Nc1ccc(N)cc1)C1=C(O)C(C(=O)OC)C(C)(C)CC1=O` (stereo not given), the EC50 is 8.85 µM.

With `Cn1c(SCC(=O)N2CCCc3ccccc32)nnc1-c1c[nH]c2ccccc12`, the EC50 is > 10 µM (inactive).

As for `COc1ccccc1CN(Cc1nc2ccccc2c(=O)[nH]1)C(=O)Nc1cccc(C)c1`, the EC50 is > 10 µM (inactive).

For the molecule `COc1cc(OC)cc(-c2nc3ccccc3c(=O)n2OC(=O)c2ccc(C)c(C)c2)c1`, the EC50 is 8.74 µM.

On to `CCOc1ccc(/C=C/C(=O)c2c(O)c3ccccc3oc2=O)cc1`, for which the EC50 is > 10 µM (inactive).

Regarding `O=C(Nc1nccs1)c1ccc2c(=O)n3c(nc2c1)CCCCC3`, the EC50 was 7.75 µM.

As to `CC(=O)Oc1ccc(N(C(C)=O)S(=O)(=O)c2ccc(C)c([N+](=O)[O-])c2)cc1`, the EC50 was > 10 µM (inactive).

For `CCOc1ccc(/C=C2/C(=O)NC(=O)N(CCc3ccc(F)cc3)C2=O)cc1`, the EC50 was > 10 µM (inactive).

As to `Cc1cc(C2C(C#N)=C(N)Oc3n[nH]c(C)c32)c(C)s1` (stereo not given), the EC50 was > 10 µM (inactive).

Take `CCc1cc2c(=O)c(Oc3ccccc3)c(C)oc2cc1O`: the EC50 is > 10 µM (inactive).

With `CN(C)CC(C(=O)c1ccccc1)c1ccccc1` (stereo not given), the concentration giving a half-maximal response (EC50) is 6.36 µM.

Consider `CCOC(=O)C1=C(N)OC2=C(C(=O)CCC2)C1c1sccc1C` (stereo not given), for which the EC50 was 9.37 µM.

In the case of `CC1(C)CC(=O)c2sc(NS(C)(=O)=O)nc2C1`, the EC50 was > 10 µM (inactive).

With `Cc1cccc(NC(=O)c2c(O)c3cccc4c3n(c2=O)CCC4)n1`, the EC50 was 6.87 µM.

As to `Cc1nn(C(C)(C)C)c(OC(=O)c2ccc(Br)o2)c1Sc1ccccc1`, the EC50 is 7.84 µM.

`O=C(Cn1nc(Cl)nc1Cl)c1cc2ccccc2oc1=O`: the EC50 was > 10 µM (inactive).

On to `CC(C)C(OC(=O)CN1C(=O)COc2ccccc21)C(=O)NC1CCCC1` (stereo not given), for which the EC50 was > 10 µM (inactive).

Regarding `COCCCN(C(=S)Nc1cc(Cl)cc(Cl)c1)C(C)c1ccncc1` (stereo not given), the EC50 was > 10 µM (inactive).

Regarding `CCOC(=O)CS(=O)(=O)c1nc(-c2ccc(F)cc2)cc(C(F)(F)F)n1`, the concentration for a half-maximal effect (EC50) is 5.71 µM.

Consider `COCCn1c(SCC(=O)Nc2ccc(C)cc2)nc2c(oc3ccccc32)c1=O`, for which the EC50 was > 10 µM (inactive).

Turning to `Oc1ccc2ccccc2c1C=Nc1ccc(N2CCOCC2)cc1`, the EC50 is > 10 µM (inactive).

For the molecule `O=S(=O)(Nc1nc2ccccc2nc1Cl)c1ccc2ccccc2c1`, the EC50 was 7.25 µM.

As for `CC1=NN(Cc2ccccc2)C(=O)C1C(c1ccccc1)C(C#N)C#N` (stereo not given), the EC50 was > 10 µM (inactive).

Turning to `O=c1[nH]c2ccccc2nc1C(Cl)c1ccccc1` (stereo not given), the EC50 is 9.79 µM.

Consider `O=C(N/N=C/c1ccc(F)cc1)c1c(O)c2ccccc2[nH]c1=O`, for which the EC50 is 2.22 µM.

As for `COCCCNc1c2c3c(cccc3[nH]c1=O)C(=O)c1ccccc1-2`, the EC50 is 7.85 µM.

Regarding `CN(C)C1(c2nnnn2CCOC(=O)Nc2ccc(Cl)cc2)CCCCC1`, the EC50 is > 10 µM (inactive).

As to `N=c1c2c(-c3ccccc3)c(-c3ccccc3)n(Cc3ccco3)c2ncn1CCCn1ccnc1`, the EC50 was 9.85 µM.

Consider `O=C1CC(c2ccccc2)CC(O)=C1C=NCCN1CCOCC1` (stereo not given), for which the EC50 was 6.42 µM.

Regarding `CN=C(SCc1cc2c(cc1Cl)OCO2)c1c(O)n(C)c(=O)n(C)c1=O`, the EC50 is 6.46 µM.
